What was measured:
[1] = folding enthalpy; higher = less favourable; fluorescence melt of hairpins on a sequencing array, two-state fit; conditions: sodium 0.088 M
Outline: (§1)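 On a sequenced MiSeq flow cell, library hairpins with annealed Cy3 and quencher oligos were imaged for Cy3 fluorescence in 2.5 °C steps up to 60 °C, in 50 mM Na-HEPES pH 8.0, 25 mM NaCl. Normalisation used pre-quench Cy3 and control constructs. Bootstrapped two-state fits gave melting temperature and folding enthalpy, combined by inverse variance across four replicates and with fitted temperatures raised by 9.35 °C to match UV melts.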

[2] = melting temperature; fluorescence melt of hairpins on a sequencing array, two-state fit, raised by 9.35 °C to match UV melts; conditions: sodium 0.088 M
Outline: as §1

Sequence	folding enthalpy [1] [kcal/mol]	Tm [2] [°C]
GCCAAGCGAAAGCATTGC ((.(.((....)).).))	-11.2	32.5
GCCAAGCGAAAGCCCGGC (((..((....))..)))	-20.7	45.8
GCCAAGCGAAAGCCTAGC ((.(.((....)).).))	-9.82	31.2
GCCAAGCGAAAGCTCTGC ((..(((....)))..))	-11.4	31.2
GCCAAGCGAAAGCTGAGC ((..(((....)))..))	-15.3	47.7
GCCAAGCGAAAGCTGGC (((.(((....))))))	-28.3	68.5
GCCAAGCGAAAGCTTCGC ((.((((....)))).))	-16.8	50.4
GCCAAGGCGAAAGCCGGC (((..(((....))))))	-15.7	65.8
GCCAAGGGAAACCCTGGC ((((.((....)).))))	-31.9	52.2
GCCAATGGAAACATTGGC (((((((....)))))))	-38.3	67.8
GCCAATTCGAAAGAAGGC (((..(((....))))))	-20.6	38
GCCACAACGAAAGTTGGC (((..(((....))))))	-15.3	48.5
GCCACACGAAAGTGGGC (((.(((....))))))	-24.6	60.4
GCCACGCGAAAGCAAGGC (((..((....))..)))	-22.9	57.2
GCCACGCGAAAGCAGGGC (((..((....))..)))	-23.5	61.6
GCCACGCGAAAGCATAGC ((.(.((....)).).))	-9.06	26.7
GCCACGCGAAAGCGGCGC ((..(((....)))..))	-15.9	60.8
GCCACGCGAAAGCGTAGC ((.((((....)))).))	-16.9	55.8
GCCACTACGAAAGTAGGC (((..(((....))))))	-13.1	41.5
GCCACTCCGAAAGGAGGC (((..(((....))))))	-8.62	43.9
GCCACTCGAAAGAGAGGC (((.(((....))).)))	-39.1	60
GCCAGACGAAAGTCCGGC (((.(((....))).)))	-27.6	60.1
GCCAGACGAAAGTCGGGC (((.(((....))).)))	-34	68.6

Sequence	folding enthalpy [1] [kcal/mol]	Tm [2] [°C]
GCCAGAGGAAACTCCGGC (((.(((....))).)))	-24.4	45.6
GCCAGAGGAAACTTTGGC ((((.((....)).))))	-32.8	47.4
GCCAGATCGAAAGATGGC (((..(((....))))))	-27.4	48.2
GCCAGCGAAAGCTCGGC ((((((....))).)))	-28.4	60.8
GCCAGCGAAAGCTCGGGC ((((((....)))..)))	-20.4	52.3
GCCAGCGAAAGCTCTGGC ((((((....)))..)))	-24.5	50.6
GCCAGCGAAAGCTTCGGC ((((((....)))..)))	-23.7	47.8
GCCAGCGAAAGCTTTGGC ((((((....)))..)))	-23.8	51.4
GCCAGCGGAAACACCGGC (((.(.(....).).)))	-10.2	27.6
GCCAGCGGAAACGCCGGC (((.(((....))).)))	-26.3	57.1
GCCAGGCCGAAAGGCGGC (((..(((....))))))	-18.4	64.9
GCCAGGCGAAAGCATCGC ((.(.((....)).).))	-8.22	36.1
GCCAGGCGAAAGCCCCGC ((..(((....)))..))	-11.6	28.1
GCCAGGCGAAAGCCCGGC (((.(((....))).)))	-24.5	66.2
GCCAGGCGAAAGCCGTGC ((..(((....)))..))	-13.6	50
GCCAGGCGAAAGCCTCGC ((.((((....)))).))	-17.4	54
GCCAGGCGAAAGCTTCGC ((.(.((....)).).))	-8.82	40.5
GCCAGGGGAAACCTTGGC ((((.((....)).))))	-43.9	53.4
GCCAGTCCGAAAGGAGGC (((..(((....))))))	-22.1	44.4
GCCATAACGAAAGTTGGC (((..(((....))))))	-30.9	49.3
GCCATACGAAAGTAAGGC (((.(((....))).)))	-35.1	52.6
GCCATAGGAAACCATGGC (((((.(....).)))))	-34.2	47.7

— the array DNA melting data of Ke et al. (doi:10.1101/2024.01.08.574731)
